# Legend:
# [1] = target: Synaptic vesicle glycoprotein 2A (Rattus norvegicus) (UniProt Q02563); test: In vitro inhibitory activity against [3H](2S)-2-[4-(3-azidophenyl)-2-oxopyrrolidin-1-yl]butanamide binding to levetiracetam binding site; parameters: concentration or dose not given beside the values; conditions: concentration not given here
# Method in brief: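 Rat cerebral cortex membranes (male Sprague-Dawley, 200–250 g), homogenised in Tris-HCl/sucrose at 4 °C, washed, preincubated 15 min at 37 °C. Binding: 4 °C for 120 min in 50 mmol/L Tris-HCl pH 7.4 with 2 mmol/L MgCl2, 1–2 × 10^-9 mol/L tritiated azidophenyl radioligand, rising test concentrations. Nonspecific binding with 10^-3 mol/L levetiracetam. Rapid filtration, scintillation counting. pIC50 is the mean of two independent determinations.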
# Mus musculus [2] = test: In vivo dose required to protect 50% audiogenic seizure prone mice against clonic convulsions; assay type: functional
# Method in brief: (§1)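 Genetically sound-sensitive DBA-derived mice, male or female, 14–28 g, N = 10 per group. Compound given ip 60 min before stimulus at log-spaced doses, generally 1.0 × 10^-5 to 1.0 × 10^-3 mol/kg, with a vehicle control group. After 30 s orientation, a 90 dB, 10–20 kHz tone was given for 30 s. Clonic convulsions were scored. ED50 with 95% confidence limits came from probit analysis.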
# [3] = Maximum time to achieve peak plasma concentration was determined in rat at 1 mg/kg; assay type: ADME, organism-based; parameters: dose 1 mg/kg
# [4] = Oral bioavailability at 1 mg/kg was determined in rat; assay type: ADME, organism-based; conditions: in vivo, read-out: Bioavailabiility
# [5] = Total clearance at 1 mg/kg was determined in rat; assay type: ADME, organism-based; parameters: dose 1 mg/kg; conditions: in vivo
# [6] = Half life at 1 mg/kg was determined in rat; assay type: ADME, organism-based; parameters: dose 1 mg/kg; conditions: in vivo
# Mus musculus [7] = test: In vivo dose required to protect 50% audiogenic seizure prone mice against clonic convulsions; value ranges from 143 to 283; assay type: functional; method in brief: as §1
# [8] = Oral bioavailability at 10 mg/kg was determined in rat; assay type: ADME, organism-based; conditions: in vivo, read-out: Bioavailabiility
# [9] = Half life at 10 mg/kg was determined in rat; assay type: ADME, organism-based; parameters: dose 10 mg/kg; conditions: in vivo
# [10] = Maximum time to achieve peak plasma concentration was determined in rat at 10 mg/kg; assay type: ADME, organism-based; parameters: dose 10 mg/kg
# [11] = Total clearance at 10 mg/kg was determined in rat; assay type: ADME, organism-based; parameters: dose 10 mg/kg; conditions: in vivo
# Mus musculus [12] = test: In vivo dose required to protect 50% audiogenic seizure prone mice against clonic convulsions; value ranges from 102 to 715; assay type: functional; method in brief: as §1
# Mus musculus [13] = test: In vivo dose required to protect 50% audiogenic seizure prone mice against clonic convulsions; value ranges from 59 to 281; assay type: functional; method in brief: as §1
# Chain of Synaptic vesicle glycoprotein 2A (Rattus norvegicus) (Q02563 whole entry): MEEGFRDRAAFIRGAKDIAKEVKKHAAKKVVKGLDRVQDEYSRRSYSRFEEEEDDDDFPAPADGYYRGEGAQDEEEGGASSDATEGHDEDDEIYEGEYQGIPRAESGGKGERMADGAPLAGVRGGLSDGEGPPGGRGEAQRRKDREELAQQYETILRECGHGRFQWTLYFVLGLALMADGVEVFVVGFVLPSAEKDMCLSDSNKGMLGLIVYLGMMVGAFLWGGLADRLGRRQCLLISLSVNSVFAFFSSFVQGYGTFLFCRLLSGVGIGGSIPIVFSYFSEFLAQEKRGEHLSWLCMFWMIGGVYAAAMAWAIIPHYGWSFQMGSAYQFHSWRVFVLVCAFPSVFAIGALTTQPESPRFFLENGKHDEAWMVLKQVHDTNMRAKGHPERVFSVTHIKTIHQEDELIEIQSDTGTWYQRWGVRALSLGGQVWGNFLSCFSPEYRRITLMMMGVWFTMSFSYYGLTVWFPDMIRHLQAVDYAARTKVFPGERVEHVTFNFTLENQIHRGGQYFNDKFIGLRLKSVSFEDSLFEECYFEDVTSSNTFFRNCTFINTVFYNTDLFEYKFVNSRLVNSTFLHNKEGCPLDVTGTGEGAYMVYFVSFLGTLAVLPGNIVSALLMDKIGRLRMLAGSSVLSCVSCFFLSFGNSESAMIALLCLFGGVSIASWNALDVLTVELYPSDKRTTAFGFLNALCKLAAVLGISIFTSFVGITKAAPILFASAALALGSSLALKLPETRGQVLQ
SMILES,inhibition [1] [%],ED50 (Mus musculus [2]) [µmol/kg],also measured
CC(C)(C(N)=O)N1CCCC1=O,< 20,,
CC[C@@H](C(=N)S)N1CCCC1=O,< 20,1000,
CC[C@@H](C(N)=O)N1C[C@H](CI)CC1=O,,13,Tmax [3]: 0.8 h; bioavailability [4]: 100%; clearance [5]: 4.8 mL/min/kg; half-life [6]: 2 h
CC[C@@H](C(=N)N)N1CCCC1=O,,1000,
CC(C)C(C(N)=O)N1CCCC1=O (centres undefined),,890,
CC[C@@H](C(N)=O)N1CC(CC(C)(C)C)CC1=O (some centres undefined),,1000,
CCC(C(N)=O)N1CC(O)CC1=O (centres undefined),< 20,1000,
CC[C@@H](C(=O)NOC)N1CCCC1=O,< 20,1000,
CCC[C@H](C(N)=O)N1CCCC1=O,,1000,
CC[C@@H](C(N)=O)N1CCC(C)(CC)C1=O (some centres undefined),< 20,1000,
CC[C@@H](C(N)=O)N1C(=O)CCC1C (some centres undefined),,1000,
CC[C@@H](C(=N)NO)N1CCCC1=O,< 20,1000,
CCC(C(N)=O)N1CC(Cc2ccccc2)CC1=O (centres undefined),,1000,
CCC(C(N)=O)N1C[C@H](CO)CC1=O (some centres undefined),< 20,,
CC[C@@H](C(N)=O)N1CC(CC2CC2)CC1=O (some centres undefined),,33,
CC[C@@H](C(N)=O)N1C[C@H](CN=[N+]=[N-])CC1=O,,3.6,
CC(C)(C)[C@@H](C(N)=O)N1CCCC1=O,< 20,,
CCCCCCN(CCCCCC)C(=O)[C@H](CC)N1CCCC1=O,< 20,560,
CC[C@@H](C(N)=O)N1CC(NC(=O)OC)CC1=O (some centres undefined),,540,
CC[C@@H](C(N)=O)N1C[C@H](C(=O)O)CC1=O,< 20,1000,
CC[C@@H](C(=O)O)N1CCCC1=O,< 20,3200,

SMILES,inhibition [1] [%],ED50 (Mus musculus [2]) [µmol/kg],also measured
CCC(C(N)=O)N1CC(COC)CC1=O (centres undefined),,400,
CC[C@@H](C(=O)NO)N1CCCC1=O,,1000,
CCC(C(N)=O)N1CCC(Cc2ccccc2)C1=O (centres undefined),< 20,320,
CCC1CC(=O)N([C@@H](CC)C(N)=O)C1 (some centres undefined),,87,
CCCCC1CC(=O)N(C(CC)C(N)=O)C1 (centres undefined),,480,
CC[C@@H](C(N)=O)N1C[C@H](C(N)=O)CC1=O,< 20,1000,
CC[C@@H](C(=O)N(C)O)N1CCCC1=O,,1000,
CC[C@@H](C(N)=O)N1C[C@H](C)CC1=O,,110,
CC[C@@H](C(=O)NCc1ccccc1)N1CCCC1=O,< 30,560,
CC[C@@H](C(N)=O)N1CCC(CO)C1=O (some centres undefined),< 20,,
CC[C@@H](C(=O)N(C)OC)N1CCCC1=O,< 20,1000,
CCCN(C(C)=O)C(CC)C(N)=O (centres undefined),< 20,,
"CCC(C(N)=O)N1C(=O)CCC1(C)C (single isomer, unassigned)",,1000,
CCCCCC1CCC(=O)N1C(CC)C(N)=O (centres undefined),< 20,,
CC[C@@H](C(N)=O)N1CCCC1=O [LEVETIRACETAM],,,ED50 (Mus musculus [7]): 180 µmol/kg
CCC[C@H]1CC(=O)N([C@@H](CC)C(N)=O)C1,,44,
CCC[C@@H]1CC(=O)N([C@@H](CC)C(N)=O)C1 [BRIVARACETAM],,14,bioavailability [8]: 100%; half-life [9]: 1.7 h; Tmax [10]: 0.5 h; clearance [11]: 4.67 mL/min/kg
CC[C@@H](C(=O)NC)N1CCCC1=O,,1800,
C[C@@H](C(N)=O)N1CCCC1=O,,,ED50 (Mus musculus [12]): 504 µmol/kg
CC[C@@H](C(N)=O)N1CC(N)CC1=O (some centres undefined),< 20,,
CCCCCCCCN(C(=O)Cc1ccc(Cl)cc1)C(CC)C(N)=O (centres undefined),,1000,

SMILES,inhibition [1] [%],ED50 (Mus musculus [2]) [µmol/kg],also measured
CC[C@@H](C(N)=O)N1C[C@H](CSC)CC1=O,,160,
CCC(C(N)=O)N1CC(C(C)C)CC1=O (centres undefined),,360,
CC[C@@H](C(N)=O)N1C[C@H](CN2CCCC2)CC1=O,< 20,320,
CC[C@@H](C(N)=O)N1C[C@H](C(=O)OC)CC1=O,< 20,1000,
NC(=O)CN1CCCC1=O [PIRACETAM],,10000,
NCCCC(C(N)=O)N1CCCC1=O (centres undefined),< 20,,
CC[C@@H](C(N)=O)N(C)C(C)=O,,1800,
CC[C@@H](C(N)=O)N1CCC(C)C1=O (some centres undefined),,1000,
CC[C@H](C(N)=O)N1CCCC1=O [LEVITIRACETAM],,1000,
CC[C@@H](C(=O)Nc1ccccc1)N1CCCC1=O,< 20,560,
CC[C@@H](C(N)=O)N1C[C@H](CBr)CC1=O,,180,
CCC(C(N)=O)N1CC(C(F)(F)F)CC1=O (centres undefined),< 20,1000,
CC[C@@H](C(N)=O)N1C[C@H](CF)CC1=O,,370,
CC[C@@H](C(=O)NN)N1CCCC1=O,,1000,
CC[C@@H](C(N)=O)N1C[C@H](CO[N+](=O)[O-])CC1=O,,25,
CCC[C@@H](C(N)=O)N1CCCC1=O,,,ED50 (Mus musculus [13]): 190 µmol/kg
CCOC(=O)[C@H](CC)N1CCCC1=O,< 20,,
CC[C@@H](C(N)=O)N1C[C@H](CNS(=O)(=O)c2ccccc2)CC1=O,< 20,1000,
CC[C@@H](C(N)=O)N1C[C@H](CCl)CC1=O,,25,
CCCC1(C)CC(=O)N([C@@H](CC)C(N)=O)C1 (some centres undefined),,400,
CCCC1(CCC)CC(=O)N([C@@H](CC)C(N)=O)C1,< 30,1000,

# Reference: ChEMBL document CHEMBL1148391, “Discovery of 4-substituted pyrrolidone butanamides as new agents with significant antiepileptic activity” (J Med Chem, 2004)
